Data as given in ChEMBL document CHEMBL4177581, “The compound (3-{5-[(2,5-dimethoxyphenyl)amino]-1,3,4-thiadiazolidin-2-yl}-5,8-methoxy-2H-chromen-2-one) inhibits the prion protein conversion from PrPC to PrPSc with lower IC50 in ScN2a cells” (Bioorg Med Chem, 2017).
Calls of active or inactive are those of the source. The rule behind the calls is not given here.

Legend:
ScN2a = assay: Antiprion activity against mouse prion protein RML infected mouse ScN2a cells assessed as reduction in proteinase K-resistant PrPSc level at 10 to 100 uM incubated for 5 days followed by proteinase K digestion by Western blot method relative to control; assay type: cell-based
Procedure, shortened: (§1)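 RML scrapie-infected mouse N2a (ScN2a) cells treated for 5 days at […]. Lysates were made in 0.5% NP-40/0.5% deoxycholate Tris-HCl pH 8 buffer and normalised to 1 mg/ml protein. They were digested with 20 µg/ml proteinase K for 1 h at 37 °C, stopped with PMSF, and pelleted at 100,000g. Pellets were immunoblotted with 6D11-biotin. DMSO and quinacrine controls set the normalised percent PrPSc change.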

Major prion protein [1] = target: T1, Major prion protein (Mesocricetus auratus, UniProt P04273); assay: Binding affinity to Syrian hamster PrPC
T1 sequence (P04273 whole entry): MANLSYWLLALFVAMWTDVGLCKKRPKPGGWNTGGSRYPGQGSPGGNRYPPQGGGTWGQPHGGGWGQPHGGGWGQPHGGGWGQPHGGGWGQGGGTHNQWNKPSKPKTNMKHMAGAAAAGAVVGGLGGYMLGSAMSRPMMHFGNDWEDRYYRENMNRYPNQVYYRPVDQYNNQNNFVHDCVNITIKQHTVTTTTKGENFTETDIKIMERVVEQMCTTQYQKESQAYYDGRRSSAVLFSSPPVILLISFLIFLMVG

[2] = Antiprion activity against mouse prion protein RML infected mouse ScN2a cells assessed as reduction in proteinase K-resistant PrPSc level incubated for 5 days followed by proteinase K digestion by Western blot method relative to control; assay type: cell-based; settings: 120 h; procedure, shortened: as §1
Major prion protein [3] = target: T1, Major prion protein; assay: Binding affinity to Syrian hamster PrPC assessed as inhibition of PrPC protein conversion to PrPSc by Western blot
[4] = target: Major prion protein (Mesocricetus auratus) (UniProt P04273); assay: Binding affinity to Syrian hamster PrPC assessed as inhibition of PrPC protein conversion to PrPSc by measuring PrPSc level relative to untreated control; parameters: concentration or dose not given beside the values
Chain of Major prion protein (Mesocricetus auratus) (P04273 whole entry, the tested form may be a part): as the sequence (P04273 whole entry) above

[5] = target: Major prion protein (Mesocricetus auratus) (UniProt P04273); assay: Binding affinity to C-terminal 6x-His-tagged Syrian hamster PrPC (90 to 232 residues) by 15N-HSQC NMR spectroscopy
Procedure, shortened: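 Uniformly 15N-labelled Syrian hamster PrPC residues 90–232 was titrated with ligand at a 5:1 ligand/protein molar ratio. 15N-HSQC spectra were recorded, and binding was read as chemical shift changes and signal attenuation of residues.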

| SMILES | inhibition (ScN2a) | Kd (Major prion protein [1]) | IC50 [2] | EC50 (Major prion protein [3]) | Activity [4] | Activity [5] |
| --- | --- | --- | --- | --- | --- | --- |
| COc1ccc(-c2nc(N)sc2-c2ccc(OC)cc2)cc1 | Active | 15.5 µM | > 100 µM | – | – | – |
| O=C(CC1CNc2ccccc21)NC1CCc2ccccc2C1 (stereo unspecified) | – | 48.6 µM | – | 7.25 µM | 55.3% | – |
| Cc1cccc2cc(C#N)c(N3CCCN(C(=O)C4CCC4)CC3)nc12 | – | – | – | 7.29 µM | 50.6% | – |
| N#Cc1c(NC(=O)c2cc3c(s2)CCCC3)sc2c1CCCC2 | – | – | – | 7.17 µM | 66.9% | – |
| COc1ccc(OC)c(-c2nc(NC(=O)c3cc(OC)c(OC)c(OC)c3)sc2C)c1 | Active | 185 µM | 75 µM | – | – | – |
| O=C(CCc1nc2ccccc2c(=O)[nH]1)NC1CCCc2ccccc21 (stereo unspecified) | – | – | – | 7.18 µM | 65% | – |
| O=C(CN1C(=O)c2cccc3cccc1c23)N[C@@H]1C[C@H]2CC[C@@H]1C2 | – | – | – | 7.18 µM | 65% | – |
| CCCCNc1nc2ccccc2n1CC(=O)N1CCc2ccccc21 | – | – | – | 7.42 µM | 37.3% | – |
| Cc1cccc2cc3c(N)c(C(=O)NC4CCCC4)sc3nc12 | – | – | – | 7.37 µM | 41.9% | – |
| CCC[C@@H]1Nc2ccccc2N1CC(=O)N1CCCc2ccccc21 | – | – | – | 7.17 µM | 67.2% | – |
| COc1ccc(OC)c(Nc2nnc(-c3cc4cccc(OC)c4oc3=O)s2)c1 | Active | 46.4 µM | 20 µM | – | – | – |
| O=C(CN1CCc2ccccc21)[C@H]1COc2cc3c(cc21)CCC3 | – | – | – | – | 63.7% | – |
| Cc1cc2cc3c(cc2nc1SCCN1CCCCC1)OCCO3 | – | 50.8 µM | – | 7.32 µM | 47.4% | – |
| O=C(N[C@@H]1CCc2ccccc2C1)C(=O)O[C@@H]1C=CCc2ccccc21 | – | – | – | 7.27 µM | 53% | – |
| O=C(NC1CCCC1)C1CCCN1C(=O)Nc1ccccc1 (stereo unspecified) | – | – | – | 7.19 µM | 63.2% | – |
| CN1/C(=C/C(=O)Nc2cccs2)c2ccccc2CC1(C)C | – | – | – | 7.24 µM | 57.4% | – |
| CC1Cc2ccccc2N1C(=O)COc1ncnc2sccc12 (stereo unspecified) | – | – | – | 7.17 µM | 67.4% | – |
| COc1ccc(-c2cnc(N)nc2C)cc1OC | Active | – | 35 µM | – | – | – |
| COc1ccc(-c2cnc(N)nc2-c2ccc(OC)cc2)cc1 | Active | – | 35 µM | – | – | – |
| O=C(COC(=O)c1c2c(nc3ccccc13)CCC2)NC1CCCC1 | – | – | – | 7.2 µM | 62.9% | – |
| COc1ccc(-c2nc(N)sc2C)c(OC)c1 | Active | – | 35 µM | – | – | – |
| C[C@@H]1CCCCN1CC(=O)N[C@@H]1S[C@H]2CCCC[C@@H]2[C@H]1C#N | – | – | – | 7.23 µM | 58.8% | – |
| O=C(CSc1ncnc2sc3c(c12)CCC3)NCC1CCCO1 (stereo unspecified) | – | – | – | 7.02 µM | – | – |
| CC1CCCCC1NC(=O)COc1ncnc2sc3c(c12)CCC3 (stereo unspecified) | – | – | – | 7.16 µM | 68.8% | – |
| O=C(CN1C(=O)N[C@@]2(CCCc3ccccc32)C1=O)N1CCCCC1 | – | – | – | 7.17 µM | 67.1% | – |
| O=C(CN1C(=O)COc2ccccc21)N1CCCc2ccccc21 | – | – | – | 7.24 µM | 57.5% | – |
| CCC(C)C(NC(=O)c1ccccc1)C(=O)N1CCc2ccccc21 (stereo unspecified) | – | 51.2 µM | – | 7.43 µM | 36.8% | Active |
| C=CNC(=O)NC(C)=O | – | – | – | 7.24 µM | 56.7% | – |
